ChEMBL document CHEMBL1122273, “5-sulfamoylorthanilic acids, a sulfonamide series with salidiuretic activity” (J Med Chem, 1983)
Active and inactive are the calls of the source. The rule behind the calls is not given here.

How the values were obtained:
Canis familiaris [1] = assay: Sailuric activity in the dog measured as concentration of Cl - in urinary excretion (2 animals/dose) at (dose 0.78 mg/Kg, po); type: functional, Canis lupus familiaris, Urine
Method in brief: (§1)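 Trained male beagles, fasted 24 h with tap water ad libitum. Bladder emptied by catheter, then 20 mL/kg tap water by stomach tube, with 4 mL/kg water at each hourly catheterization up to 8 h. The first 2 h of urine served as control. Oral dosing came after the second catheterization, and 1–6 h urine was pooled. Na⁺ and K⁺ were measured by flame photometry, Cl⁻ argentometrically, in mequiv/kg.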

Rattus norvegicus [2] = species on record: Rattus norvegicus; assay: Saluretic activity in the rat measured as concentration of chloride in urine; type: functional
Method in brief: (§2)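 Rats deprived of food 24 h, water ad libitum, dosed 50 mg/kg by stomach tube as suspension in 2% starch, no extra water load. Groups of three in diuresis funnels; urine over first 5 h collected. Na⁺ and K⁺ by flame photometry, Cl⁻ argentometrically; expressed as mequiv/kg.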

Rattus norvegicus [3] = species on record: Rattus norvegicus; assay: Saluretic activity in the rat measured as concentration of K+ in urine; type: functional; method in brief: as §2
Canis familiaris [4] = assay: Sailuric activity in the dog measured as concentration of Na+ in urinary excretion (2 animals/dose) at (dose 0.78 mg/Kg, po); type: functional, Canis lupus familiaris, Urine
Method in brief: (§3)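 Male beagles trained to the procedures, food withdrawn 24 h before, tap water ad libitum. Bladder emptied by catheter, then 20 mL/kg tap water by stomach tube, plus 4 mL/kg orally at each hourly catheterization up to 8 h. The first 2 h of urine served as control. Compound given orally after the second catheterization. Urine from 1–6 h post-dose pooled; Na⁺ and K⁺ by flame photometry, Cl⁻ argentometrically, in mequiv/kg.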

Canis familiaris [5] = assay: Sailuric activity in the dog measured as concentration of K+ in urinary excretion (2 animals/dose) at (dose 0.78 mg/Kg, po); type: functional, Canis lupus familiaris, Urine; method in brief: as §3
Rattus norvegicus [6] = species on record: Rattus norvegicus; assay: Diuretic activity in the rats, determined by a modified Lipschitz test; type: functional, Urine
Method in brief: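 Modified Lipschitz test: rats deprived of water 24 h, grouped in threes of similar weight in diuresis funnels. Oral dose of 50 mg/kg, suspended in 2% starch solution, by stomach tube.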

Canis familiaris [7] = assay: Diuretic activity in the dog (2 animals/dose) at (dose 6.25 mg/Kg), when administered perorally; type: functional, Canis lupus familiaris, Urine; method in brief: as §1
Canis familiaris [8] = assay: Sailuric activity in the dog measured as concentration of Cl - in urinary excretion (2 animals/dose) at (dose 6.25 mg/Kg, po); type: functional, Canis lupus familiaris, Urine; method in brief: as §3
Canis familiaris [9] = assay: Sailuric activity in the dog measured as concentration of K+ in urinary excretion (2 animals/dose) at (dose 6.25 mg/Kg, po); type: functional, Canis lupus familiaris, Urine; method in brief: as §3
Canis familiaris [10] = assay: Sailuric activity in the dog measured as concentration of Na+ in urinary excretion (2 animals/dose) at (dose 6.25 mg/Kg, po); type: functional, Canis lupus familiaris, Urine; method in brief: as §3
Rattus norvegicus [11] = species on record: Rattus norvegicus; assay: Effect on (GFR) glomerular filtration rate in rats was evaluated
Rattus norvegicus [12] = species on record: Rattus norvegicus; assay: Saluretic activity in the rat measured as concentration of Na+ in urine; type: functional; method in brief: as §2
Rattus norvegicus [13] = species on record: Rattus norvegicus; assay: Effect on Urine flow in rats was evaluated
Canis familiaris [14] = assay: Saluretic activity in the dog measured as concentration of Na+ in urinary excretion (2 animals/dose) at (dose 1.56 mg/Kg, perorally); type: functional, Canis lupus familiaris, Urine
Method in brief: (§4)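 Male beagles trained to rest on a table and to accept stomach tube and catheter. Food withdrawn 24 h before, tap water ad libitum. Bladder emptied by catheter, then 20 mL/kg tap water by stomach tube. Catheterized hourly up to 8 h with 4 mL/kg water orally each time; first 2 h urine served as control. Oral dosing after second catheterization. Pooled 1–6 h urine; Na⁺/K⁺ by flame photometry, Cl⁻ argentometrically.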

Canis familiaris [15] = assay: Salidiuretic activity in the dog measured as concentration of K+ in urinary excretion (2 animals/dose) at (dose 1.56 mg/Kg, perorally); type: functional, Canis lupus familiaris, Urine; method in brief: as §3
Canis familiaris [16] = assay: Salidiuretic activity in the dog measured as concentration of Cl - in urinary excretion (2 animals/dose) at (dose 1.56 mg/Kg, perorally); type: functional, Canis lupus familiaris, Urine; method in brief: as §3
Canis familiaris [17] = assay: Diuretic activity in the dog (2 animals/dose) at (dose 1.56 mg/Kg), when administered perorally; type: functional, Canis lupus familiaris, Urine; method in brief: as §1
[18] = It is the ratio, measured as saluretic activity in the dog as concentration of Na+ in urinary excretion (dose 1.56 mg/Kg, perorally) to that of K; type: functional, Urine; method in brief: as §1
Rattus norvegicus [19] = assay: Saluretic activity on the basis of the 50 mg/kg perorally rat assay; Compound is found to be moderately active; type: functional, organism-based; design: dose 50 mg/kg; method in brief: as §2
Canis familiaris [20] = assay: Saluretic activity in the dog measured as concentration of Cl- in urinary excretion (2 animals/dose) at (dose 1.56 mg/Kg, perorally); type: functional, Canis lupus familiaris, Urine; method in brief: as §3
[21] = It is the ratio, measured as saluretic activity in the dog as concentration of Cl- in urinary excretion (dose 1.56 mg/Kg, perorally) to that of (Na+)+(K+); type: functional, Urine; method in brief: as §1
Canis familiaris [22] = assay: Saluretic activity in the dog measured as concentration of K+ in urinary excretion (2 animals/dose) at (dose 1.56 mg/Kg, perorally); type: functional, Canis lupus familiaris, Urine; method in brief: as §3
Canis familiaris [23] = assay: Saluretic activity on the basis of the 1.56 mg/Kg perorally dog assay; Compound is found to be highly active.; type: functional, organism-based; settings: Canis lupus familiaris; method in brief: as §4

NS(=O)(=O)c1cc(C(=O)O)c(NCc2ccco2)cc1Cl [FUROSEMIDE]
Saluretic activity (Canis familiaris [1]): 1.85 m equiv 6hr-1 kg-1
Saluretic activity (Rattus norvegicus [2]): 7.2 m equiv 5hr-1 kg-1
Saluretic activity (Rattus norvegicus [3]): 2.6 m equiv 5hr-1 kg-1
Saluretic activity (Canis familiaris [4]): 1.37 m equiv 6hr-1 kg-1
Saldiuretic activity (Canis familiaris [5]): 0.5 m equiv 6hr-1 kg-1
Diuretic activity (Rattus norvegicus [6]): 4.9 mL/kg
Diuretic activity (Canis familiaris [7]): 69 ml kg-1 6hr-1
Saluretic activity (Canis familiaris [8]): 6.27 m equiv 6hr-1 kg-1
Saluretic activity (Canis familiaris [9]): 1.26 m equiv 6hr-1 kg-1
Saluretic activity (Canis familiaris [10]): 5.54 m equiv 6hr-1 kg-1
GFR (Rattus norvegicus [11]): 8.82 mL/min/kg
Saluretic activity (Rattus norvegicus [12]): 4.8 m equiv 5hr-1 kg-1
Volume (Rattus norvegicus [13]): 0.998 mL/min/kg

NS(=O)(=O)c1cc(S(=O)(=O)[O-])c(NCCc2ccco2)cc1Cl.[Na+]
Saluretic activity (Canis familiaris [14]): 0.56 m equiv 6hr-1 kg-1
Saluretic activity (Rattus norvegicus [2]): 6.1 m equiv 5hr-1 kg-1
Saldiuretic activity (Canis familiaris [15]): 0.15 m equiv 6hr-1 kg-1
Saldiuretic activity (Canis familiaris [16]): 0.76 m equiv 6hr-1 kg-1
Saluretic activity (Rattus norvegicus [3]): 1.8 m equiv 5hr-1 kg-1
Diuretic activity (Rattus norvegicus [6]): 1.9 mL/kg
Diuretic activity (Canis familiaris [17]): 29.3 ml kg-1 6hr-1
Saluretic activity (Rattus norvegicus [12]): 4.6 m equiv 5hr-1 kg-1

NCc1cccs1.NS(=O)(=O)c1cc(S(=O)(=O)O)c(NCc2cccs2)cc1Cl
Ratio [18]: 4.2
Saluretic activity (Canis familiaris [14]): 2.33 m equiv 6hr-1 kg-1
Saldiuretic activity (Rattus norvegicus [19]): Weak activity
Saluretic activity (Rattus norvegicus [2]): 3.3 m equiv 5hr-1 kg-1
Saluretic activity (Rattus norvegicus [3]): 1.7 m equiv 5hr-1 kg-1
Saldiuretic activity (Canis familiaris [20]): 2.76 m equiv 6hr-1 kg-1
Diuretic activity (Rattus norvegicus [6]): 1 mL/kg
Ratio [21]: 0.95
Diuretic activity (Canis familiaris [17]): 44.5 ml kg-1 6hr-1
Saluretic activity (Canis familiaris [22]): 0.55 m equiv 6hr-1 kg-1
Saluretic activity (Rattus norvegicus [12]): 2.7 m equiv 5hr-1 kg-1
Saldiuretic activity (Canis familiaris [23]): Active
